# In ChEMBL document CHEMBL3868583, “6-Aryl substituted 4-(4-cyanomethyl) phenylamino quinazolines as a new class of isoform-selective PI3K-alpha inhibitors” (Eur J Med Chem, 2016):
# Key:
# [1] = biological target: T1, Phosphatidylinositol 4,5-bisphosphate 3-kinase catalytic subunit delta isoform (Homo sapiens, UniProt O00329); assay: Inhibition of PI3Kdelta (unknown origin)
# T1 sequence (O00329 whole entry): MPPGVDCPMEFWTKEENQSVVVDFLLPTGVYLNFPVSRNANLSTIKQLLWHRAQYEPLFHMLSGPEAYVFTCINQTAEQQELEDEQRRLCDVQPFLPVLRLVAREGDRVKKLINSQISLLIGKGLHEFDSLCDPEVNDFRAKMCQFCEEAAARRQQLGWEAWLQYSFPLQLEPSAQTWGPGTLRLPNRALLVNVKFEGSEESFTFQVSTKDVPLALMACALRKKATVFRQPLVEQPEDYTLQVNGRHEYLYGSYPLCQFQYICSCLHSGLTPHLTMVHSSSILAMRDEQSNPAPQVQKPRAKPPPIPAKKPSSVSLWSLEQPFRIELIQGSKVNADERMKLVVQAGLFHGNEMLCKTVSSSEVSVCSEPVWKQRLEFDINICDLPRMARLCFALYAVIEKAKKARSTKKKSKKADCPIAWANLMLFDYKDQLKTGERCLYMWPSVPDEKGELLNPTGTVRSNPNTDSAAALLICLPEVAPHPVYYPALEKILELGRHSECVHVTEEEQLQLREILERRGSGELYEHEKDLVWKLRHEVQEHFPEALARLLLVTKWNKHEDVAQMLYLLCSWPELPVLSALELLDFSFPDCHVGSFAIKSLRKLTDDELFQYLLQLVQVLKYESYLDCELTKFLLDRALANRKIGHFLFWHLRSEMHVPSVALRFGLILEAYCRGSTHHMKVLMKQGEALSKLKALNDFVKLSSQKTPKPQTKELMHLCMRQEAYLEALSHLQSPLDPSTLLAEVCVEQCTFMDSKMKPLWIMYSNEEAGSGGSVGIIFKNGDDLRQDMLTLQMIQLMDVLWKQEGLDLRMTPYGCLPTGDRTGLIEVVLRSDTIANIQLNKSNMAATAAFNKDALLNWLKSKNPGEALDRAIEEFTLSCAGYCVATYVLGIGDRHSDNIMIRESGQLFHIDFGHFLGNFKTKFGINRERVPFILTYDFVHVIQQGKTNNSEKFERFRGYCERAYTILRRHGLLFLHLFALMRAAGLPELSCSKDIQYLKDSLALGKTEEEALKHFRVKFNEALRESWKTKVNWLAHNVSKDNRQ
# Method in brief: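 Substrate was 0.05 mM diC8 PIP2 with 0.01 mM ATP, and the kinase reaction ran 120 min. ADP produced was read by ADP-Glo luminescence: 40 min with ADP-Glo reagent, then 40 min with detection buffer.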
# [2] = biological target: T2, Phosphatidylinositol 4,5-bisphosphate 3-kinase catalytic subunit beta isoform (Homo sapiens, UniProt P42338); assay: Inhibition of PI3Kbeta (unknown origin)
# [3] = biological target: T3, Phosphatidylinositol 4,5-bisphosphate 3-kinase catalytic subunit gamma isoform (Homo sapiens, UniProt P48736)
# [4] = biological target: T4, Phosphatidylinositol 4,5-bisphosphate 3-kinase catalytic subunit alpha isoform (Homo sapiens, UniProt P42336); assay: Inhibition of PI3Kalpha (unknown origin)
# Method in brief: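 Run by a kinase profiling service. Reaction 80 min. ADP-Glo reagent added for 40 min, then kinase detection buffer for 40 min. Luminescence read.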
# [5] = Cytotoxicity against human PANC1 cells assessed as cell growth inhibition after 48 hrs by MTT assay; format: functional; details: PANC-1, 48 h
# Method in brief: (§1)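 MTT assay: 3 × 10^3 cells/well seeded, compounds added after 24 h at final […], 48 h exposure. MTT (2.5 mg/mL in PBS) added, formazan dissolved in DMSO, absorbance 570 nm. Viability as % of untreated; three independent experiments, mean ± SD.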
# [6] = biological target: T4, Phosphatidylinositol 4,5-bisphosphate 3-kinase catalytic subunit alpha isoform; assay: Inhibition of PI3Kalpha (unknown origin) using diC8 PIP2 as substrate at 0.5 uM after 80 mins by ADP-glo assay
# [7] = biological target: T1, Phosphatidylinositol 4,5-bisphosphate 3-kinase catalytic subunit delta isoform; assay: Inhibition of PI3Kdelta (unknown origin) using diC8 PIP2 as substrate after 120 mins by ADP-glo assay
# Method in brief: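 Delta isoform reacted 120 min in glycine-NaOH pH 8.5 buffer (50 mM KCl, 2.5 mM MgCl2, 1 mM DTT, 0.05% CHAPS) with 0.01 mM ATP and 0.05 mM diC8 PIP2; ADP formed detected by ADP-Glo (40 min) plus detection buffer (40 min) luminescence. Dundee profiling centre.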
# [8] = Cytotoxicity against human PC3 cells assessed as cell growth inhibition after 48 hrs by MTT assay; format: functional; details: PC-3, 48 h; method in brief: as §1
# [9] = species on record: Homo sapiens; assay: Selectivity ratio of IC50 for PI3Kbeta (unknown origin) to IC50 for PI3Kalpha (unknown origin)
# [10] = biological target: T3, Phosphatidylinositol 4,5-bisphosphate 3-kinase catalytic subunit gamma isoform; assay: Inhibition of PI3Kgamma (unknown origin) using diC8 PIP2 as substrate after 75 mins by ADP-glo assay
# [11] = Cytotoxicity against human HL60 cells assessed as cell growth inhibition after 48 hrs by MTT assay; format: functional; details: HL-60, 48 h; method in brief: as §1
# [12] = biological target: T2, Phosphatidylinositol 4,5-bisphosphate 3-kinase catalytic subunit beta isoform; assay: Inhibition of PI3Kbeta (unknown origin) using diC8 PIP2 as substrate after 60 mins by ADP-glo assay
# [13] = species on record: Homo sapiens; assay: Selectivity ratio of IC50 for PI3Kdelta (unknown origin) to IC50 for PI3Kalpha (unknown origin)
# [14] = Cytotoxicity against human A375 cells assessed as cell growth inhibition after 48 hrs by MTT assay; format: functional; details: A-375, 48 h; method in brief: as §1
# [15] = Cytotoxicity against human MCF7 cells assessed as cell growth inhibition after 48 hrs by MTT assay; format: functional; details: MCF7, 48 h; method in brief: as §1
# [16] = species on record: Homo sapiens; assay: Selectivity ratio of IC50 for PI3Kgamma (unknown origin) to IC50 for PI3Kalpha (unknown origin)
# [17] = biological target: T4, Phosphatidylinositol 4,5-bisphosphate 3-kinase catalytic subunit alpha isoform; assay: Inhibition of PI3Kalpha (unknown origin) using diC8 PIP2 as substrate after 80 mins by ADP-glo assay
# [18] = system: Mus musculus; assay: Toxicity in Swiss mouse implanted with Swiss mouse EAC cells assessed as mortality at 20 mg/kg, ip administered for 1 to 9 days measured on day 12; format: organism-based, Ehrlich; details: in vivo
# Method in brief: (§2)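 1×10^7 EAC cells injected intraperitoneally into Swiss mice on day 0. Mice randomized next day: treated groups n=7, saline control n=10 (0.2 ml i.p.). Dosing i.p. days 1–9. Sacrifice on day 12; ascitic fluid collected from the peritoneal cavity. % tumor growth inhibition from total tumor cell count versus control. Body weight and mortality tracked.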
# [19] = system: Mus musculus; assay: Toxicity in Swiss mouse implanted with Swiss mouse EAC cells assessed as body weight at 20 mg/kg, ip administered for 1 to 9 days measured on day 1 (reference value: 22.8 g); format: organism-based, Ehrlich; details: in vivo; method in brief: as §2
# [20] = system: Mus musculus; assay: Toxicity in Swiss mouse implanted with Swiss mouse EAT cells assessed as body weight at 22 mg/kg, ip administered for 1 to 9 days measured on day 1 (reference value: 21.6 g); format: organism-based; details: in vivo
# Method in brief: (§3)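 EAC cells harvested from 8–10-day ascitic Swiss mice; 1×10^7 cells injected intramuscularly into right thigh of Swiss male mice on day 0. Randomized next day: treated n=7, saline control n=10 (0.2 ml i.p.). Dosing i.p. days 1–9. […] Body weight and mortality tracked.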
# [21] = system: Mus musculus; assay: Toxicity in Swiss mouse implanted with Swiss mouse EAT cells assessed as body weight at 22 mg/kg, ip administered for 1 to 9 days measured on day 5 (reference value: 22.6 g); format: organism-based; details: in vivo; method in brief: as §3
# [22] = system: Mus musculus; assay: Toxicity in Swiss mouse implanted with Swiss mouse EAC cells assessed as body weight at 20 mg/kg, ip administered for 1 to 9 days measured on day 5 (reference value: 26.2 g); format: organism-based, Ehrlich; details: in vivo; method in brief: as §2
# [23] = Anticancer activity against Swiss mouse EAC cells implanted in Swiss mouse assessed as tumor growth inhibition at 20 mg/kg, ip administered for 1 to 9 days measured on day 12 relative to control; format: functional; details: Ehrlich, read-out: TGI; method in brief: as §2
# [24] = system: Mus musculus; assay: Toxicity in Swiss mouse implanted with Swiss mouse EAC cells assessed as body weight at 20 mg/kg, ip administered for 1 to 9 days measured on day 12 (reference value: 28.4 g); format: organism-based, Ehrlich; details: in vivo; method in brief: as §2
# [25] = system: Mus musculus; assay: Toxicity in Swiss mouse implanted with Swiss mouse EAT cells assessed as body weight at 22 mg/kg, ip administered for 1 to 9 days measured on day 9 (reference value: 22.8 g); format: organism-based; details: in vivo; method in brief: as §3
# [26] = system: Mus musculus; assay: Toxicity in Swiss mouse implanted with Swiss mouse EAT cells assessed as body weight at 22 mg/kg, ip administered for 1 to 9 days measured on day 13 (reference value: 24.1 g); format: organism-based; details: in vivo; method in brief: as §3
# [27] = system: Mus musculus; assay: Toxicity in Swiss mouse implanted with Swiss mouse EAT cells assessed as mortality at 22 mg/kg, ip administered for 1 to 9 days measured on day 9 and 13; format: organism-based; details: in vivo; method in brief: as §3
# [28] = system: Mus musculus; assay: Toxicity in Swiss mouse implanted with Swiss mouse EAC cells assessed as body weight at 20 mg/kg, ip administered for 1 to 9 days measured on day 9 (reference value: 27.7 g); format: organism-based, Ehrlich; details: in vivo; method in brief: as §2
# [29] = Anticancer activity against Swiss mouse EAT cells implanted in Swiss mouse assessed as tumor growth inhibition at 22 mg/kg, ip administered for 1 to 9 days measured on day 13 relative to control; format: functional; details: read-out: TGI
# T4 sequence (P42336 whole entry, canonical isoform): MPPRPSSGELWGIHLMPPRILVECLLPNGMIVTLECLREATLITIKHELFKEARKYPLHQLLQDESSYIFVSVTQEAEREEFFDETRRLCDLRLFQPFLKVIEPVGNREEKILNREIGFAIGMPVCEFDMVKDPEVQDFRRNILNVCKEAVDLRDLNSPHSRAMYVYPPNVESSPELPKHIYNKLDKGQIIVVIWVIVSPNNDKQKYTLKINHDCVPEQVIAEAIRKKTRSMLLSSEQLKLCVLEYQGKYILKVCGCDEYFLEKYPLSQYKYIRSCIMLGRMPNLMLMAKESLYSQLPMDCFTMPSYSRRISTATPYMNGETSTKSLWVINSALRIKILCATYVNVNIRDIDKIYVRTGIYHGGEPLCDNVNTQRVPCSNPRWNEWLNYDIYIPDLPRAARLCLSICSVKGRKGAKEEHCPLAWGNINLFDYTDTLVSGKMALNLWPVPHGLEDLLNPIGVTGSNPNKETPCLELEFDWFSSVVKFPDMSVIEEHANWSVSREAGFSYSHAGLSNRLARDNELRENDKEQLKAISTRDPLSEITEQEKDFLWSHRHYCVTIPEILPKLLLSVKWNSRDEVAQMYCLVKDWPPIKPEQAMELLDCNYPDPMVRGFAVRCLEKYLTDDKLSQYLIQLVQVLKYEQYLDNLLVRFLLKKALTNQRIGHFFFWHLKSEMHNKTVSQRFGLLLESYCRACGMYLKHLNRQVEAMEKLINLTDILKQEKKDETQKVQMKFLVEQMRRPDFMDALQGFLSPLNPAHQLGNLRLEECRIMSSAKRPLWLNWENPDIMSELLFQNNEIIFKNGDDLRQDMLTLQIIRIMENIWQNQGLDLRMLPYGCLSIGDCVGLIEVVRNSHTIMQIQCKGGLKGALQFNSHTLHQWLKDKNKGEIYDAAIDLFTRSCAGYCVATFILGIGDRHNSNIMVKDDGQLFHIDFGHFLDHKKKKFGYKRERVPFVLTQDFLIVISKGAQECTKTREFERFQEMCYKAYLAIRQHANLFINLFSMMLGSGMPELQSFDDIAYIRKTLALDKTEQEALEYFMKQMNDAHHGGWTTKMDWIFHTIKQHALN
# T3 sequence (P48736 whole entry, canonical isoform): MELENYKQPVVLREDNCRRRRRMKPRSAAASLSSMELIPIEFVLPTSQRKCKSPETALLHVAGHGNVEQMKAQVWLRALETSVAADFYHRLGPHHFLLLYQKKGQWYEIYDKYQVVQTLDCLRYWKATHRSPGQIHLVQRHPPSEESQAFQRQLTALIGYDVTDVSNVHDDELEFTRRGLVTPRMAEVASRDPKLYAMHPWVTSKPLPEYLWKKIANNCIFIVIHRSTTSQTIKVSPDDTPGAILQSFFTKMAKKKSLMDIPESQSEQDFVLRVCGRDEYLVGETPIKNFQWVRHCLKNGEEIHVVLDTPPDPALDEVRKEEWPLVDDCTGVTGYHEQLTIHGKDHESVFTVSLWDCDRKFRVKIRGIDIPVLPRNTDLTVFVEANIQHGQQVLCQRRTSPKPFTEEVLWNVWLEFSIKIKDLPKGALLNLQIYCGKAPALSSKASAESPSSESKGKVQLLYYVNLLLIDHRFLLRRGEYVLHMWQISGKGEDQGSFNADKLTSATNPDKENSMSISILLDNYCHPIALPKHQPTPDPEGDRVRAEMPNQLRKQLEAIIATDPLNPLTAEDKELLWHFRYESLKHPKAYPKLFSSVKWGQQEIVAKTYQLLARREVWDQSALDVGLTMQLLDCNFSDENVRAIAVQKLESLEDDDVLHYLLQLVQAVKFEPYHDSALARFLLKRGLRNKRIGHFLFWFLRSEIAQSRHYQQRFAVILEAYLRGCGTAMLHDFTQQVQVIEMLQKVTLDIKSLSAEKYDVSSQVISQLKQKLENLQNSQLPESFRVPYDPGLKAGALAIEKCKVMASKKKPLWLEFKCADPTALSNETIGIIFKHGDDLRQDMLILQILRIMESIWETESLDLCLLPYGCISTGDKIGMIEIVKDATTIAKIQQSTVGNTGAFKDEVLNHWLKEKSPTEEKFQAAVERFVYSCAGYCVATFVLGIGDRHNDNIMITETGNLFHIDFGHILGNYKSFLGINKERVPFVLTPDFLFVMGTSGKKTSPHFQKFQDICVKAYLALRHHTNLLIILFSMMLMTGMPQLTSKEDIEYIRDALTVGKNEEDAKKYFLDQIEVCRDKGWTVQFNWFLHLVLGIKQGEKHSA
# T2 sequence (P42338 whole entry, canonical isoform): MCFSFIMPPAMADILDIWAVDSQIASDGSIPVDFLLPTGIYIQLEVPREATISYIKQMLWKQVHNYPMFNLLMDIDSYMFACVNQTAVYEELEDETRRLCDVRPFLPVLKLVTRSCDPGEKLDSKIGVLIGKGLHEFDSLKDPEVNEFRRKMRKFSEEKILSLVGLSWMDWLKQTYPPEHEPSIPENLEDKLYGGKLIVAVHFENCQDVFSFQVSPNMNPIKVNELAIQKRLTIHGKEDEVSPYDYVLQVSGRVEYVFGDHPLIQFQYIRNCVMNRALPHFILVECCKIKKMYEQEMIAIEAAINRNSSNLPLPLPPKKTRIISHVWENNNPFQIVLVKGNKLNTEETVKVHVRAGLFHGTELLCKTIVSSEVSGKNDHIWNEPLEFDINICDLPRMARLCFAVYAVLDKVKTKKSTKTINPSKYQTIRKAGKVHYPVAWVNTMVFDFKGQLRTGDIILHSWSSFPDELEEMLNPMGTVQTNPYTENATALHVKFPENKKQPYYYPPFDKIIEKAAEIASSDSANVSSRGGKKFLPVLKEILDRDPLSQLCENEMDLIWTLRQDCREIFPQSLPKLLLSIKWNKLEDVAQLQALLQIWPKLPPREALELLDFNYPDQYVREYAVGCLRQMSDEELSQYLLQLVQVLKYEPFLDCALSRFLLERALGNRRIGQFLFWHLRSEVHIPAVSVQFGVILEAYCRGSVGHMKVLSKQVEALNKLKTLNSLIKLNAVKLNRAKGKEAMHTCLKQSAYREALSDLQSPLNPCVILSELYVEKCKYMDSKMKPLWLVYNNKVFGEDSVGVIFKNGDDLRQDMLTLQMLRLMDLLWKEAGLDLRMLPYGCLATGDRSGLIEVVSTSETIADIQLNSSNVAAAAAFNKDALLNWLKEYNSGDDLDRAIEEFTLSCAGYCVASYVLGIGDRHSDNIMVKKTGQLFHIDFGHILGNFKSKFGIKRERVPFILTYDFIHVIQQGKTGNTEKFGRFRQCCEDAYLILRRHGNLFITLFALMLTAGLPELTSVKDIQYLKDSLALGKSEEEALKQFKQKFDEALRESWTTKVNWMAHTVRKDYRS
smiles,measurement,setting,value
Nc1nc2cc(-c3ccc4ncc(C(=O)N5CCOCC5)n4c3)ccc2o1 [SERABELISIB],IC50,[1],13.9 µM
same,IC50,[2],4.5 µM
same,IC50,[3],1.9 µM
same,IC50,[4],0.015 µM
N#CCc1ccc(Nc2ncnc3ccc(-c4ccccc4)cc23)cc1,GI50,[5],38 µM
same,inhibition,[6],36.8%
same,IC50,[7],> 10 µM
same,GI50,[8],26 µM
same,Ratio IC50,[9],> 21
same,IC50,[10],6.95 µM
same,GI50,[11],23 µM
same,IC50,[12],> 10 µM
same,Ratio IC50,[13],> 21
same,GI50,[14],38 µM
same,GI50,[15],14 µM
same,Ratio IC50,[16],14.6
same,IC50,[17],0.475 µM
O=c1[nH]cc(F)c(=O)[nH]1 [FLUOROURACIL],Activity,[18],Non-Toxic
same,Activity,[19],21.42 g
same,Activity,[20],20.14 g
same,Activity,[21],20.85 g
same,Activity,[22],22 g
same,inhibition in vivo at 20 mg/kg,[23],96.9%
same,Activity,[24],20.42 g
same,Activity,[25],21 g
same,Activity,[26],22.14 g
same,Activity,[27],Non-Toxic
same,Activity,[28],21.28 g
same,inhibition in vivo at 22 mg/kg,[29],50%
COc1cc2ncnc(Nc3ccc(CC#N)cc3)c2cc1OC,GI50,[5],55 µM
same,IC50,[7],55 µM
same,GI50,[8],34 µM
same,IC50,[10],40 µM
same,GI50,[11],47 µM
same,IC50,[12],19 µM
same,GI50,[14],19 µM
same,GI50,[15],40 µM
same,IC50,[17],47 µM
